Experiments:
Format in all cases: ADME, cell-based
Details in all cases: hepatocytes
Hepatocyte [1] = assay: Drug uptake in human hepatocyte at 250 uM after 24 hrs assessed as 4-amino-1-((2R,3R,4R,5R)-3-fluoro-4-hydroxy-5-(hydroxymethyl)-3-methyl-tetrahydrofuran-2-yl)pyrimidin-2(1H)-one di phosphate level per 10^6 cells
Method in brief: (§1)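 Primary human hepatocytes from 3 donors were plated on collagen and recovered for ≥18 h. They were exposed for 24 h, in duplicate, to 0–250 μM drug: 3H-labelled material diluted with unlabelled compound. Total intracellular radioactivity and individual phosphates were measured in methanol extracts by SAX HPLC with radiometric detection. Results are pmol/10^6 cells, mean ± S.D.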

Hepatocyte [2] = assay: Drug uptake in human hepatocyte at 2 uM after 48 hrs assessed as 4-amino-1-((2R,3R,4R,5R)-3-fluoro-4-hydroxy-5-(hydroxymethyl)-3-methyl-tetrahydrofuran-2-yl)pyrimitrin-2(1H)-one tri phosphate level per 10^6 cells
Method in brief: (§2)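 Primary human hepatocytes from 4 donors were plated at 1.5 million cells/well on collagen and recovered for ≥18 h. They were dosed with 3H-labelled drug at 2 μM (10 μCi/ml) for 1–72 h, in duplicate, at 37°C. Cold 60% methanol extracts were run on SAX ion-exchange HPLC with radiometric detection and compared with reference standards. Results are pmol/10^6 cells, mean ± S.D.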

Hepatocyte [3] = assay: Drug uptake in human hepatocyte at 100 uM after 24 hrs assessed as 1-((2R,3R,4R,5R)-3-fluoro-4-hydroxy-5-(hydroxymethyl)-3-methyl-tetrahydrofuran-2-yl)pyrimidine-2,4(1H,3H)-dione di phosphate level per 10^6 cells; method in brief: as §1
Hepatocyte [4] = assay: Drug uptake in human hepatocyte at 25 uM after 24 hrs assessed as 1-((2R,3R,4R,5R)-3-fluoro-4-hydroxy-5-(hydroxymethyl)-3-methyl-tetrahydrofuran-2-yl)pyrimidine-2,4(1H,3H)-dione tri phosphate level per 10^6 cells; method in brief: as §1
Hepatocyte [5] = assay: Drug uptake in human hepatocyte at 100 uM after 24 hrs assessed per 10^6 cells; method in brief: as §1
Hepatocyte [6] = assay: Drug uptake in human hepatocyte at 10 uM after 24 hrs assessed as 4-amino-1-((2R,3R,4R,5R)-3-fluoro-4-hydroxy-5-(hydroxymethyl)-3-methyl-tetrahydrofuran-2-yl)pyrimidin-2(1H)-one di phosphate level per 10^6 cells; method in brief: as §1
Hepatocyte [7] = assay: Drug uptake in human hepatocyte at 2 uM after 6 hrs assessed as 4-amino-1-((2R,3R,4R,5R)-3-fluoro-4-hydroxy-5-(hydroxymethyl)-3-methyl-tetrahydrofuran-2-yl)pyrimitrin-2(1H)-one tri phosphate level per 10^6 cells; method in brief: as §2
Hepatocyte [8] = assay: Drug uptake in human hepatocyte at 50 uM after 24 hrs assessed per 10^6 cells; method in brief: as §1
Hepatocyte [9] = assay: Drug uptake in human hepatocyte at 25 uM after 24 hrs assessed per 10^6 cells; method in brief: as §1
Hepatocyte [10] = assay: Drug uptake in human hepatocyte at 2 uM after 6 hrs assessed as 1-((2R,3R,4R,5R)-3-fluoro-4-hydroxy-5-(hydroxymethyl)-3-methyl-tetrahydrofuran-2-yl)pyrimitrine-2,4(1H,3H)-trione tri phosphate level per 10^6 cells; method in brief: as §2
Hepatocyte [11] = assay: Drug uptake in human hepatocyte at 50 uM after 24 hrs assessed as 4-amino-1-((2R,3R,4R,5R)-3-fluoro-4-hydroxy-5-(hydroxymethyl)-3-methyl-tetrahydrofuran-2-yl)pyrimidin-2(1H)-one tri phosphate level per 10^6 cells; method in brief: as §1
Hepatocyte [12] = assay: Drug uptake in human hepatocyte at 250 uM after 24 hrs assessed as 4-amino-1-((2R,3R,4R,5R)-3-fluoro-4-hydroxy-5-(hydroxymethyl)-3-methyl-tetrahydrofuran-2-yl)pyrimidin-2(1H)-one tri phosphate level per 10^6 cells; method in brief: as §1
Hepatocyte [13] = assay: Drug uptake in human hepatocyte at 2 uM after 24 hrs assessed as 1-((2R,3R,4R,5R)-3-fluoro-4-hydroxy-5-(hydroxymethyl)-3-methyl-tetrahydrofuran-2-yl)pyrimidine-2,4(1H,3H)-dione tri phosphate level per 10^6 cells; method in brief: as §1
Hepatocyte [14] = assay: Drug uptake in human hepatocyte at 2 uM after 72 hrs assessed per 10^6 cells; method in brief: as §2
Hepatocyte [15] = assay: Drug uptake in human hepatocyte at 2 uM after 72 hrs assessed as 4-amino-1-((2R,3R,4R,5R)-3-fluoro-4-hydroxy-5-(hydroxymethyl)-3-methyl-tetrahydrofuran-2-yl)pyrimitrin-2(1H)-one tri phosphate level per 10^6 cells; method in brief: as §2
Hepatocyte [16] = assay: Drug uptake in human hepatocyte at 2 uM after 24 hrs assessed as 4-amino-1-((2R,3R,4R,5R)-3-fluoro-4-hydroxy-5-(hydroxymethyl)-3-methyl-tetrahydrofuran-2-yl)pyrimidin-2(1H)-one di phosphate level per 10^6 cells; method in brief: as §1
Hepatocyte [17] = assay: Drug uptake in human hepatocyte at 2 uM after 24 hrs assessed as 1-((2R,3R,4R,5R)-3-fluoro-4-hydroxy-5-(hydroxymethyl)-3-methyl-tetrahydrofuran-2-yl)pyrimidine-2,4(1H,3H)-dione di phosphate level per 10^6 cells; method in brief: as §1
Hepatocyte [18] = assay: Drug uptake in human hepatocyte at 250 uM after 24 hrs assessed as 1-((2R,3R,4R,5R)-3-fluoro-4-hydroxy-5-(hydroxymethyl)-3-methyl-tetrahydrofuran-2-yl)pyrimidine-2,4(1H,3H)-dione di phosphate level per 10^6 cells; method in brief: as §1
Hepatocyte [19] = assay: Drug uptake in human hepatocyte at 50 uM after 24 hrs assessed as 4-amino-1-((2R,3R,4R,5R)-3-fluoro-4-hydroxy-5-(hydroxymethyl)-3-methyl-tetrahydrofuran-2-yl)pyrimidin-2(1H)-one di phosphate level per 10^6 cells; method in brief: as §1
Hepatocyte [20] = assay: Drug uptake in human hepatocyte at 250 uM after 24 hrs assessed as 1-((2R,3R,4R,5R)-3-fluoro-4-hydroxy-5-(hydroxymethyl)-3-methyl-tetrahydrofuran-2-yl)pyrimidine-2,4(1H,3H)-dione tri phosphate level per 10^6 cells; method in brief: as §1
Hepatocyte [21] = assay: Drug uptake in human hepatocyte at 2 uM after 24 hrs assessed as 1-((2R,3R,4R,5R)-3-fluoro-4-hydroxy-5-(hydroxymethyl)-3-methyl-tetrahydrofuran-2-yl)[…] tri phosphate level per 10^6 cells; method in brief: as §2
Hepatocyte [22] = assay: Drug uptake in human hepatocyte at 10 uM after 24 hrs assessed as 1-((2R,3R,4R,5R)-3-fluoro-4-hydroxy-5-(hydroxymethyl)-3-methyl-tetrahydrofuran-2-yl)pyrimidine-2,4(1H,3H)-dione tri phosphate level per 10^6 cells; method in brief: as §1
Hepatocyte [23] = assay: Drug uptake in human hepatocyte at 2 uM after 16 hrs assessed as 1-((2R,3R,4R,5R)-3-fluoro-4-hydroxy-5-(hydroxymethyl)-3-methyl-tetrahydrofuran-2-yl)pyrimitrine-2,4(1H,3H)-trione tri phosphate level per 10^6 cells; method in brief: as §2
Hepatocyte [24] = assay: Drug uptake in human hepatocyte at 2 uM after 24 hrs assessed per 10^6 cells
Hepatocyte [25] = assay: Drug uptake in human hepatocyte at 2 uM after 16 hrs assessed as 4-amino-1-((2R,3R,4R,5R)-3-fluoro-4-hydroxy-5-(hydroxymethyl)-3-methyl-tetrahydrofuran-2-yl)[…]-2(1H)-one tri phosphate level per 10^6 cells; method in brief: as §2
Hepatocyte [26] = assay: Drug uptake in human hepatocyte at 2 uM after 72 hrs assessed as 1-((2R,3R,4R,5R)-3-fluoro-4-hydroxy-5-(hydroxymethyl)-3-methyl-tetrahydrofuran-2-yl)[…] tri phosphate level per 10^6 cells; method in brief: as §2
Hepatocyte [27] = assay: Drug uptake in human hepatocyte at 50 uM after 24 hrs assessed as 1-((2R,3R,4R,5R)-3-fluoro-4-hydroxy-5-(hydroxymethyl)-3-methyl-tetrahydrofuran-2-yl)pyrimidine-2,4(1H,3H)-dione di phosphate level per 10^6 cells; method in brief: as §1

C[C@@]1(F)[C@H](O)[C@@H](CO)O[C@H]1n1ccc(N)nc1=O
Drug uptake (Hepatocyte [1]): 19.6 pmol
Drug uptake (Hepatocyte [2]): 1.3 pmol
Drug uptake (Hepatocyte [3]): 34.7 pmol
Drug uptake (Hepatocyte [4]): 21.7 pmol
Drug uptake (Hepatocyte [5]): 1529.9 pmol
Drug uptake (Hepatocyte [6]): 2.4 pmol
Drug uptake (Hepatocyte [7]): 0.6 pmol
Drug uptake (Hepatocyte [8]): 847.9 pmol
Drug uptake (Hepatocyte [9]): 439.1 pmol
Drug uptake (Hepatocyte [10]): 0.3 pmol
Drug uptake (Hepatocyte [11]): 18.7 pmol
Drug uptake (Hepatocyte [12]): 40.4 pmol
Drug uptake (Hepatocyte [13]): 2.4 pmol
Drug uptake (Hepatocyte [14]): 34.6 pmol
Drug uptake (Hepatocyte [15]): 1 pmol
Drug uptake (Hepatocyte [16]): 0.3 pmol
Drug uptake (Hepatocyte [17]): 0.9 pmol
Drug uptake (Hepatocyte [18]): 40.9 pmol
Drug uptake (Hepatocyte [19]): 8.2 pmol
Drug uptake (Hepatocyte [20]): 84 pmol
Drug uptake (Hepatocyte [21]): 1.3 pmol
Drug uptake (Hepatocyte [22]): 9.6 pmol
Drug uptake (Hepatocyte [23]): 0.6 pmol
Drug uptake (Hepatocyte [24]): 34.5 pmol
Drug uptake (Hepatocyte [25]): 0.7 pmol
Drug uptake (Hepatocyte [26]): 2 pmol
Drug uptake (Hepatocyte [27]): 20.3 pmol

Reference: ChEMBL document CHEMBL1156500, “Characterization of the metabolic activation of hepatitis C virus nucleoside inhibitor beta-D-2'-Deoxy-2'-fluoro-2'-C-methylcytidine (PSI-6130) and identification of a novel active 5'-triphosphate species” (J Biol Chem, 2007)
